# From article PMC3047606 (The Journal of General Physiology, 2011)
# Where a chain is given by its changes, count along the chain named. “And” between values parts separate entries of the source, which are not always exact repeats. Identical values can stand only once. “Also recorded” adds a separate entry of the source. Like-named read-outs stand apart in the source and are kept apart here. Marks after values point to notes of the source that are not given here.
# How the values were obtained:
# WT TRPV3 = biological target: T1, WT TRPV3 (Homo sapiens, UniProt Q8NET8); assay type: biochemical; conditions: inside-out patches, +80 mV; for effect on NPOPEN of PI-PLC-stimulated TRPV3: 30 µM diC8-phosphatidylinositol phosphate
# T1 sequence (Q8NET8 1-790): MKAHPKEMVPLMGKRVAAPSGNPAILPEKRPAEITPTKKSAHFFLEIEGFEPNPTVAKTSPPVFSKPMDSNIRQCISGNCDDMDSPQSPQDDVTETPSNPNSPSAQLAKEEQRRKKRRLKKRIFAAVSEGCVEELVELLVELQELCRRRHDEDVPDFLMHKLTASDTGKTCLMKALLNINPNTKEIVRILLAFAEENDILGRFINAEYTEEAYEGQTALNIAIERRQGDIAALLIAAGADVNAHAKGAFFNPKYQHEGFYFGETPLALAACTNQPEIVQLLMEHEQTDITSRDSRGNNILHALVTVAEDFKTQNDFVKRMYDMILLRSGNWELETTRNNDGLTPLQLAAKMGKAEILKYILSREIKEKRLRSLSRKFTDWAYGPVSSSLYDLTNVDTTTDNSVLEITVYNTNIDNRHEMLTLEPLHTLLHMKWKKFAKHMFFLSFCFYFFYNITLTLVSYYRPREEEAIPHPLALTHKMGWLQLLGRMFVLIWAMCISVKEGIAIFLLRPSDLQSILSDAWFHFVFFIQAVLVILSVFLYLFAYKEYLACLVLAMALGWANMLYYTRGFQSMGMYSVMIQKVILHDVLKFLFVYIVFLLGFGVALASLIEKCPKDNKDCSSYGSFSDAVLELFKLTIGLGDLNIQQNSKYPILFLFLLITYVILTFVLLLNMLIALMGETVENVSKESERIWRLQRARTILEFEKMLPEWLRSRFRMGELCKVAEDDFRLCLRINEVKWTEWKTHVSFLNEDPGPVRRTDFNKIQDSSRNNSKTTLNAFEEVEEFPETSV
# Outline: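 WT TRPV3 was expressed in HM1 cells by calcium-phosphate transfection and recorded 24–48 h later. Inside-out patches were held at +80 mV in symmetrical NaCl/HEPES/EGTA at pH 7.4. Patches got anti-PI(4,5)P2 mAb (1:200) or 0.5 U/ml PI-PLC for 5 min, or 100 µM OAG for 2 min, by perfusion and then a still bath. diC8-phosphoinositides were added after PI-PLC. NPOPEN was taken before and after; Hill fit over 1–60 µM.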
# native TRPV3 channels = biological target: T2, native TRPV3 channels (Homo sapiens, UniProt Q8NET8); assay type: cell-based; conditions: for increase of 2-APB-activated TRPV3 whole cell current amplitude: 100 µM ATP, n = 4 cells; for activation of membrane currents by TRP channel agonists: bath superfusion, 2-APB 30 µM
# T2 sequence (Q8NET8 1-790): T1 sequence (Q8NET8 1-790)
# Outline: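 Whole-cell voltage clamp of primary human epidermal keratinocytes plated on coverslips and recorded 24–48 h later, at room temperature. Bath was NaCl/KCl/HEPES/glucose/MgCl2/1.8 mM BaCl2, pH 7.4; pipette was Cs-methanesulfonate with ~50 nM free Ca2+, pH 7.3. Voltage steps were run in 30 µM 2-APB, then with 100 µM ATP or vehicle. Tail currents were fitted with Boltzmann functions for V0.5 and VIF; n = 4 cells.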
# human TRPV3 (WT) = biological target: T3, human TRPV3 (WT) (Homo sapiens, UniProt Q8NET8); assay type: cell-based
# T3 sequence (Q8NET8 1-790): T1 sequence (Q8NET8 1-790)
# TRPV3 R696A [1] = biological target: T4, TRPV3 R696A (Homo sapiens, UniProt Q8NET8, R696A); assay type: biochemical; conditions: 30 µM diC8-PI(4,5)P2, inside-out patches
# T4 sequence (Q8NET8 1-790 R696A): T1 sequence (Q8NET8 1-790) with R696A
# Outline: (§1)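 HM1 cells were calcium-phosphate transfected with the mutant channel, GFP-identified, and used 24–48 h later. Inside-out patches were held at +80 mV at 21–24°C in symmetrical 145 mM NaCl, 5 mM […], 20 mM HEPES, 1 mM EGTA, pH 7.4. Patches received anti-PI(4,5)P2 mAb (1:200) or 0.5 U/ml PI-PLC, then 30 µM diC8-PI(4,5)P2. NPOPEN was measured, n = 3–5 patches.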
# TRPV3 K705A = biological target: T5, TRPV3 K705A (Homo sapiens, UniProt Q8NET8, K705A); assay type: biochemical; conditions: 30 µM diC8-PI(4,5)P2, inside-out patches
# T5 sequence (Q8NET8 1-790 K705A): T1 sequence (Q8NET8 1-790) with K705A
# Outline: as §1
# TRPV3 R696A [2] = biological target: T4, TRPV3 R696A; assay type: cell-based
smiles,measurement,setting,value
CCCCCCCC(=O)OC[C@H](COP(=O)(O)O[C@H]1[C@H](O)[C@@H](OP(=O)(O)O)[C@H](O)[C@@H](O)[C@H]1O)OC(=O)CCCCCCC [PI(5)P],effect on NPOPEN of PI-PLC-stimulated TRPV3,WT TRPV3,failed to significantly decrease NPOPEN
"CCCCCCCC(=O)OC[C@H](COP(=O)(O)O[C@H]1[C@H](O)[C@@H](OP(=O)(O)O)[C@H](OP(=O)(O)O)[C@@H](OP(=O)(O)O)[C@H]1O)OC(=O)CCCCCCC [PI(3,4,5)P3]",effect on NPOPEN of PI-PLC-stimulated TRPV3,WT TRPV3,failed to significantly decrease NPOPEN
Nc1ncnc2c1ncn2[C@@H]1O[C@H](COP(=O)(O)OP(=O)(O)OP(=O)(O)O)[C@@H](O)[C@H]1O [ATP],increase of 2-APB-activated TRPV3 whole cell current amplitude,"native TRPV3 channels; 30 µM 2-APB, +80 mV",5.6 ± 1.6 fold
same,increase of 2-APB-activated TRPV3 whole cell current amplitude,"native TRPV3 channels; 30 µM 2-APB, −80 mV",6.3 ± 1.9 fold
same,increase of voltage-independent fraction (VIF),"native TRPV3 channels; after 100 µM ATP, 30 µM 2-APB",26.7 ± 5.1%
same,shift of half-maximal activation (V0.5),"native TRPV3 channels; after 100 µM ATP, 30 µM 2-APB",−61.7 ± 17.8 mV
N.N.N.N.N.N.N.N.N.N.N.N.N.N.[Cl-].[Cl-].[Cl-].[Cl-].[Cl-].[Cl-].[O-2].[O-2].[Ru+3].[Ru+3].[Ru+4] [Ruthenium red],block of 2-APB-activated current,"native TRPV3 channels; whole cell, ruthenium red",eliminated only the inward component
CC12CCC(CC1=O)C2(C)C (stereo not drawn) [camphor],activation of membrane currents by TRP channel agonists,native TRPV3 channels; whole cell,elicited currents
"CCCCCCCC/C=C\CCCCCCCC(=O)OC[C@H](CO)OC(C)=O [OAG, 1-oleoyl-2-acetyl-sn-glycerol]",effect on TRPV3 channel activity (NPOPEN),WT TRPV3; 100 µM OAG,did not significantly increase; also recorded: failed to significantly elevate NPOPEN
"NCCOB(c1ccccc1)c1ccccc1 [2-APB, 2-aminoethyoxy diphenylborinate]",increase in 2-APB potency after CCh exposure,human TRPV3 (WT),approximately fourfold
same,activation of membrane currents by TRP channel agonists,native TRPV3 channels; whole cell,activated small voltage-dependent currents
"CCCCCCCC(=O)OC[C@H](COP(=O)(O)O[C@@H]1[C@H](O)[C@H](OP(=O)(O)O)[C@@H](O)[C@H](OP(=O)(O)O)[C@H]1O)OC(=O)CCCCCCC [PI(3,5)P2]",effect on NPOPEN of PI-PLC-stimulated TRPV3,WT TRPV3,failed to significantly decrease NPOPEN
"COC[C@H]1OC(=O)c2coc3c2[C@@]1(C)C1=C(C3=O)[C@@H]2CCC(=O)[C@@]2(C)C[C@H]1OC(C)=O [WM, wortmannin]",current potentiation (fold increase),human TRPV3 (WT),9.6 ± 2.2 fold and 13.2 ± 2.8 fold
same,ΔV0.5,human TRPV3 (WT),−98.4 ± 18.6 mV
same,ΔVIF,human TRPV3 (WT),19.7 ± 3.8%
CCCCCCCC(=O)OC[C@H](COP(=O)(O)O[C@H]1[C@H](O)[C@@H](O)[C@H](OP(=O)(O)O)[C@@H](O)[C@H]1O)OC(=O)CCCCCCC [PI(4)P],effect on NPOPEN of PI-PLC-stimulated TRPV3,WT TRPV3,failed to significantly decrease NPOPEN
"Cc1ccc(C(C)C)cc1O [Carvacrol, carvacrol]",activation of membrane currents by TRP channel agonists,native TRPV3 channels; whole cell,elicited currents
CCCCCCCC(=O)OC[C@H](COP(=O)(O)O[C@@H]1[C@H](O)[C@H](OP(=O)(O)O)[C@@H](O)[C@H](O)[C@H]1O)OC(=O)CCCCCCC [PI(3)P],effect on NPOPEN of PI-PLC-stimulated TRPV3,WT TRPV3,failed to significantly decrease NPOPEN
"CCCCCCCC(=O)OC[C@H](COP(=O)(O)O[C@@H]1[C@H](O)[C@H](O)[C@@H](OP(=O)(O)O)[C@H](OP(=O)(O)O)[C@H]1O)OC(=O)CCCCCCC [diC8-PI(4,5)P2, D-myo-phosphatidylinositol 4,5-bisphosphate C8]",effect on NPOPEN of PI-PLC-stimulated TRPV3,WT TRPV3,nearly maximal inhibitory effect
same,effect on channel activity,TRPV3 R696A [1],unaffected; also recorded: insensitive
same,effect on channel activity,TRPV3 K705A,unaffected; also recorded: insensitive
"C[N+](C)(C)CCOC(N)=O.[Cl-] [CCh, carbamylcholine]",Arrhenius slope of temperature-dependent activation,human TRPV3 (WT),10.3
same,apparent threshold for temperature-dependent activation (Th),human TRPV3 (WT),18.3 ^a °C
same,change of thermal coefficient (Q10) by CCh exposure,human TRPV3 (WT),changed only slightly
same,fold change in step current,human TRPV3 (WT),31.1 fold and 31.1 ± 7.9 fold
same,shift of apparent threshold for thermal activation (Th),human TRPV3 (WT),−10 °C
same,ΔVIF,TRPV3 R696A [2],21.3%
